The source of these data is ChEMBL document CHEMBL4513216, “Probing the Open Global Health Chemical Diversity Library for Multistage-Active Starting Points for Next-Generation Antimalarials” (ACS Infect Dis, 2020).

Molecules are shown by their SMILES.

A short description of this series: Toxicity liver stage against HepG2, at 10uM. The series is classed as cell-based. Also noted: test concentration 10 uM, cell line HepG2-A16-CD81EGFP. The following applies: human, HepG2-A16-CD81EGFP cells; read-out: INHIBITION
The gist of the method: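 Uninfected HepG2-A16-CD81EGFP cells, 3 × 10^3 per well, 1536-well, plated on prespotted compound at 10 μM final, parasite-free screening media added to match infected plates; puromycin 10 μM positive, DMSO 0.5% negative; run in parallel with 48 h PbLuc assay at 37 °C, 5% CO2; viability by CellTiter-Glo luminescence, normalized to controls.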

For `CCC(CC)n1nc(C)cc1NC(=O)C1CCOC1` (configuration not stated), the cytotoxicity at 10 µM is -5.15%.
Next, `COc1ccccc1-c1cc(C(=O)Nc2nc[nH]n2)[nH]n1`: -2.2%; `CCn1cc(CNc2ccc(F)c(N3CCCS3(=O)=O)c2)cn1`: -17%; `COc1cccc(-c2noc3c2CN(c2ncnc4c2CCC4)CC3)c1`: 51%.
Next, `Cc1nc(N(CCC(N)=O)Cc2ccccc2)c2nc(C)oc2n1`: -3.86%.
Next, `Nc1cc(-c2cccc3c2CCNC3)ncn1`: -8.27%; `O=c1ccc2c(n1CCN1CCCC1)CCN(c1ncccn1)CC2`: 8.33%.
As for `Cc1nc(CNC(=O)N(CCCO)C2CCc3ccccc32)oc1C` (configuration not stated), the cytotoxicity at 10 µM is -13.5%.
Next, `O=C(c1cccc(S(=O)(=O)NCCc2cscn2)c1)N1CCOCC1`: 5.67%; `CN(C(=O)Cn1nc(-c2ccc(F)cc2)oc1=O)c1ccccc1`: -0.267%; `COC(=O)c1ccc(C(=O)NCc2ccco2)nc1`: -3.73%.
As to `COc1ccc(CN(C)C(=O)CCc2c(C)nc(C)[nH]c2=O)cc1OC`, the cytotoxicity at 10 µM was -11.2%.
Next, `COc1ccc(S(=O)(=O)N2CC(CC(=O)O)c3ccccc32)cc1` (configuration not stated): 6.04%; `CN1CCN(CCO)C(=O)C12CCN(c1nccs1)CC2`: 3.88%.
The same measure for `CC(C)OCCCN(Cc1ccncc1)Cc1cccc(F)c1F`: -15.3%; for `CN(Cc1cc(Br)cn1C)C(=O)Cc1cccc(O)c1`: -4.99%.
On to `Cc1cc(C(=O)N2CCOC(c3nc(C(C)C)n[nH]3)C2)no1` (configuration not stated), for which the cytotoxicity at 10 µM was -5.13%.
The same measure for `Fc1cccc(-c2nnn3c2COC(CNc2ncccn2)C3)c1` (configuration not stated): -65.3%; for `CC(C(=O)Nc1ccnn1C(C)C)N1CCN(Cc2ccccc2)CC1` (configuration not stated): -7.55%.
The same measure for `O=C(C(NCc1cccc(F)c1F)c1ccccc1)N1CCOCC1` (configuration not stated): 8.61%; for `COc1ccc(CNCC2(COc3cccnc3)C[C@@H](O)[C@@H](O)C2)cc1` (some centres not stated): -57%.
For `CSCc1noc(CN2CCCCC2CCc2ccc(O)cc2)n1` (configuration not stated), the cytotoxicity at 10 µM was -1.58%.
Turning to `CS(=O)(=O)N1CCC(Oc2ccc(C(=O)N3CCSCC3)cc2Cl)CC1`, the cytotoxicity at 10 µM is 16.2%.
The same measure for `Cc1noc(C)c1C(=O)N1CCC(c2[nH]ncc2S(C)(=O)=O)C1` (configuration not stated): -9.83%.
As to `CC(C)CCN(C)Cc1ccccc1-c1nc(C(C)C)cc(=O)[nH]1`, the cytotoxicity at 10 µM worked out at 5.46%.
The same measure for `Cc1cc(O)nc(C2CN(CC3(O)CCOCC3)CCO2)n1` (configuration not stated): -18.3%.
The same measure for `Brc1ccc(NCCCOC2CCOCC2)nc1`: 1.52%; for `Cc1ccc(N(C)C2CCCN(C(=O)Nc3ccc(F)cc3F)C2)cc1` (configuration not stated): -8.19%; for `Cc1cc(C(=O)NCC(C)N2CCc3ccccc32)on1` (configuration not stated): -22.8%.
Next, `COc1ccc(C)cc1-n1ccc(C(=O)NCC2CCCOC2)n1` (configuration not stated): -2.51%; `CNC(=O)CN1CCN(C(=O)c2ccn(C)c(=O)c2)CC1`: -16%; `COc1cccc(C2CC(=O)Nc3nc(N4CCOCC4)sc32)c1OC` (configuration not stated): -3.26%.
As for `c1csc(CN2CCc3ncnc(C4CCOC4)c3CC2)c1` (configuration not stated), the cytotoxicity at 10 µM was 8.01%.
Next, `COc1ccc(-n2ccnc2-c2cnc(C(C)C)nc2)cc1C(=O)O`: -2.42%; `COCCO[C@H]1CCN(Cc2cnn(C)c2)[C@H]1Cc1cccnc1`: 0.793%.
For the molecule `Cc1cnc(N2C[C@@H]3CN(C4CCOC4)CCC[C@]3(C(=O)O)C2)nc1` (some centres not stated), the cytotoxicity at 10 µM was -111%.
The same measure for `CC[C@H]1CN2CC[C@H]1C[C@@H]2CNCc1cccc(C#N)c1`: 5.96%; for `CS(=O)(=O)N1CCOCC12CCN(Cc1ccoc1)CC2`: 7.81%.
The same measure for `CCCNC(=O)NC(=O)CN(CC(C)O)c1ccccc1` (configuration not stated): -2.48%.
The same measure for `COCCNc1ccc(CNCc2cnc3nc(C)cc(C)n23)cc1`: -153%; for `CS(=O)(=O)N1CC[C@H]2O[C@H](C(=O)NCCc3ccncc3)CC[C@H]21`: 4.41%; for `COc1ccc(NC(=O)C(c2ccc(OC)cc2)N2CCOCC2)cc1` (configuration not stated): -3.39%.
With `CN(C)Cc1cn(-c2ccccc2C(=O)NCC2CCCCN2C)cn1` (configuration not stated), the cytotoxicity at 10 µM is -0.94%.
Take `Cc1nc(CN2CCCC(NCCOCC(F)(F)F)C2)no1` (configuration not stated): the cytotoxicity at 10 µM is -11.1%.
Next, `CS(=O)(=O)N1C[C@H]2CC[C@@H](C1)N(Cc1ccc3nsnc3c1)C2`: 3.18%.
As for `Cc1ccc(CN2CCC[C@]3(C(=O)O)CN(C)C[C@@H]3C2)s1`, the cytotoxicity at 10 µM is -106%.
The same measure for `CN(C)C(=O)Cc1nc(CN2CCOC(Cn3cccn3)C2)cs1` (configuration not stated): 0.743%; for `O=C(NCCc1nnc2n1CCCCC2)N1CCC2(CCOC2)C1` (configuration not stated): 4.18%.
On to `COc1ncc(-c2ccc(NC(C)=O)cc2)c(OC)n1`, for which the cytotoxicity at 10 µM was -8.64%.
For the molecule `O=C(O)CN1CCc2onc(C(c3ccccc3)c3ccccc3)c2C1`, the cytotoxicity at 10 µM was -0.849%.
Next, `O=C1C[C@@H]2CCN(Cc3ccccc3)C[C@@H]2CCN1c1ccccc1`: 3.16%; `O=C1NC2(CCN(C(=O)Cc3ccsc3)CC2)CC1c1ccncc1` (configuration not stated): 5.06%.
Next, `CSc1ccc2cc(CN(C)CCO)c(=O)[nH]c2c1`: 5.76%; `CC(Oc1ccccc1)C(=O)N1CCCN(Cc2cscn2)CC1` (configuration not stated): -3.92%.
Next, `Cc1cnn(CC2CCCN2C(=O)CCc2cscn2)c1` (configuration not stated): -11.9%; `CCn1cc(CN(C)S(=O)(=O)c2ccccc2)cn1`: 11.9%; `CC(C)CN1C(=O)C2(CCN(Cc3ccoc3)C2)c2ccccc21` (configuration not stated): 4.82%.
Regarding `Cc1ccn(-c2ccccc2NCc2ccccn2)n1`, the cytotoxicity at 10 µM is -9.99%.
The same measure for `CCN(CC1CCOCC1)C(=O)Cn1cccc(C(F)(F)F)c1=O`: -10.2%; for `CC1CN(C)c2ccccc2N(C(=O)c2c[nH]c(C(C)C)n2)C1` (configuration not stated): 3.61%.
With `Cn1cc(CN2CCc3ncn(C)c3C2COCc2cccnc2)cn1` (configuration not stated), the cytotoxicity at 10 µM was determined as 6.86%.
Next, `NC(=O)NC(CC(=O)NCCc1cccc(F)c1)c1ccccc1` (configuration not stated): -0.862%.
The same measure for `CN(C)C(=O)N1CCCC(C(=O)N(C)CCCc2cnn(C)c2)C1` (configuration not stated): -0.645%.
With `Cc1ccc(CN2CCN(c3cc(NCCO)ncn3)CC2CCO)o1` (configuration not stated), the cytotoxicity at 10 µM came to 7.11%.
For the molecule `CCC(Nc1nc(C2CCCC2)nc2c1cnn2C)c1ccncc1` (configuration not stated), the cytotoxicity at 10 µM was -39.6%.
The same measure for `CCN(CC)C(=O)Cn1c(=O)n(Cc2ccco2)c2ncccc21`: -6.77%; for `O=C(Nc1ccccc1F)NC1(CO)CCOCC1`: -46.4%.
Next, `FC(F)(F)c1cc(C2CCN(c3cnccn3)CC2)n2ccnc2n1`: -1.53%; `O=C(c1cnn(-c2ccccc2F)c1)N1CCN(CCO)CC1`: -8.18%.
Next, `Cc1c(Cl)cccc1NCc1nc2n(n1)CCCCC2`: 10.6%; `Cc1cc(N2CCN(c3nc4ccccc4cc3CO)CC2)nc(C)n1`: 7.86%; `O=C1OCCN1CCNCC1(O)CCCN(CCC2CCCCC2)C1=O` (configuration not stated): -0.615%.
For the molecule `CN1CCC/C1=N\S(=O)(=O)c1ccc(NC(=O)c2ccco2)cc1`, the cytotoxicity at 10 µM stood at 4.56%.
The same measure for `COCCN1CCC2(COCc3cnc(N4CCOCC4)nc32)C1` (configuration not stated): 11.6%.
The same measure for `COc1ccc(OCc2nc(C(=O)NCCN3CCOCC3)co2)cc1`: 1.87%; for `COc1ccccc1OCC(=O)NS(=O)(=O)c1ccc(F)cc1F`: 8.68%; for `Cc1c(CN2CCCC(c3[nH]ncc3S(C)(=O)=O)C2)cnn1C` (configuration not stated): 4.69%.
The same measure for `Cn1cnnc1C1CCCN(C(=O)NCCn2ccnc2)C1` (configuration not stated): -2.74%.
In the case of `Cc1cc(C)n(-c2cncc(N3CCN(C(=O)CN(C)C)CC3)n2)n1`, the cytotoxicity at 10 µM is -2.09%.
The same measure for `CCN(CC)CCCNc1nc(C)nc2c1CCN(C)C2`: 3.19%; for `Cn1cc(CN2CCc3onc(COCC4CC4)c3C2)cn1`: 6.35%.
Next, `CCOCC(O)CN1CCN(C(=O)Cc2ccc3c(c2)CCC3)CC1` (configuration not stated): -15.5%; `CN1CCC(N(C)C(=O)c2cnn(-c3ccccc3Br)c2N)CC1`: -5.63%.
The same measure for `COc1ccc(CN2CCn3cccc3C2C)cc1F` (configuration not stated): -2.63%; for `Cc1cc(S(=O)(=O)N2CCCN3CCCC3C2)ccc1F` (configuration not stated): 17%; for `Cc1cc(C)c(C(=O)N(CCO)Cc2ccccc2F)c(=O)[nH]1`: -0.626%.
Consider `c1ccc(-c2nccc(N3CCc4c(ncn4C4CC4)C3)n2)cc1`, for which the cytotoxicity at 10 µM turned out to be 7.22%.
The same measure for `CS(=O)(=O)N1CC2(CCCN(C3COC3)C2)Cc2ccccc21` (configuration not stated): 5.15%; for `O=C(NCc1ccc(Br)cc1)NCC1CCOC1` (configuration not stated): -4.51%; for `CCc1noc(CN2CCN(Cc3cccs3)CC2)n1`: -5.06%.
Next, `CS(=O)(=O)NCC1CCCCN1C(=O)c1cccc(C(F)(F)F)c1` (configuration not stated): -2.02%; `CCc1noc(CN2CCCC2C(=O)OCc2ccccc2)n1` (configuration not stated): -1.57%.
`CNC(=O)c1nnc2ccc(N3CCOCC3)cc2n1`: the cytotoxicity at 10 µM was 6.86%.
The same measure for `CCC(NCc1ncc[nH]1)c1nc(C(F)(F)F)cs1` (configuration not stated): 8.02%; for `c1ccc(Cn2ccnc2CNCC2CCCN2c2cccnn2)cc1` (configuration not stated): -9.86%.
Next, `COc1ccc(Cn2nnnc2SCC2CCCN(C)C2)cc1` (configuration not stated): -1.33%; `COCC(C)NC(=O)CN1CCC(CO)CC1` (configuration not stated): -6.16%.
